# Shown are actives, neighbours in structure and some others; about 3.2% of the full set was active somewhere.
# S100A4 inh HTS: inhibitors of human S100A4 binding to myosin IIA peptide; P26447; S100A4/TAMRA-MyoIIA peptide fluorescence polarization; inhibition, % at 10.7 µM; actives 0.14% (n = 360,000); AID 652163;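 active = mean inhibition of at least 70% across replicates, with every replicate also reaching that level; inconclusive = mean inhibition reaches 70% but some replicates fall short; inactive = mean inhibition below 70%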
# Target sequence (P26447 whole entry, looked up): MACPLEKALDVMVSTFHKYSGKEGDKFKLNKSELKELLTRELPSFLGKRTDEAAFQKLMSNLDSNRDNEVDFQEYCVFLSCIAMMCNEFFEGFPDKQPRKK
#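 Test system – S100A4 monomer (human) · Compound – single-point compound testing · Schedule – 5 min incubation before reading · Probe or stimulus – TAMRA-labelled myosin IIA heavy-chain peptide probe, 5 nM · Benchmarks – neutral control DMSO, positive control TFP · Medium – Calcium-containing HEPES buffer, pH 7.2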
# Cneo AK release: Cryptococcus neoformans lysis via adenylate kinase release. C. neoformans lysis, adenylate kinase release luminescence, 4 h; normalised: neutral wells 0, clomiphene wells 100. lysis activity, % at 15 µM. actives 0.2% (n = 360,000);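 active = mean lysis activity across replicates of at least 80%, whatever share of replicates individually reach that level; inactive = mean lysis activity below 80%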
#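 Test system: log-phase Cryptococcus neoformans yeast cells; Quantity: yeast cell density of 5 × 10^6 cells/mL; Buffer or medium: YPD; Doses: single compound concentration per well; Timing: 4 h at 37 °C static, read 1 h later; Measured by: AK luminescence; Read-out basis: lysis from increased AK signal; Control set: Clomiphene as positive control.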
# MLL AF4-AF9 inh: MLL-AF4/AF9 protein interaction inhibition. inhibition, % at 10 µM. AlphaScreen, biotin-AF4 peptide binding to FLAG-AF9. actives 0.47% (n = 350,000). P42568;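 active = every replicate reaching a set inhibition limit, whatever the replicate mean, cut at about 25% in these data; inconclusive = mean inhibition reaches that limit but some replicates miss it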;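 also: 0% = plate neutral control median and 100% = total signal loss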
# Target sequence (P42568 whole entry, looked up): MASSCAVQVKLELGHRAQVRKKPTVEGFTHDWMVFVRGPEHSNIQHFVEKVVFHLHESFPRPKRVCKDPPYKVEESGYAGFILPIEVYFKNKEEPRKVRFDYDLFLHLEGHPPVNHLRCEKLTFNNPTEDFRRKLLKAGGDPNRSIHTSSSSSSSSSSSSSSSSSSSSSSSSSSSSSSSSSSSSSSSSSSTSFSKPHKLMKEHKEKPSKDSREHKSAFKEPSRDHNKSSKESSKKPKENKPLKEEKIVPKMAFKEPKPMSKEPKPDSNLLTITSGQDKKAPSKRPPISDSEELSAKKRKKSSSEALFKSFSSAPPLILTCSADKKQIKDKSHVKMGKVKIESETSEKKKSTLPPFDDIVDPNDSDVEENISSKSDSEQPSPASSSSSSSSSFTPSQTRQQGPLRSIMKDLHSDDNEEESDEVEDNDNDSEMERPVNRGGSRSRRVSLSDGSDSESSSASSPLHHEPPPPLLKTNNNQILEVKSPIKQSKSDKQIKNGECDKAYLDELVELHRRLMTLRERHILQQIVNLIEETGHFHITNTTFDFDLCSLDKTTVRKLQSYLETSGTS
# Ecoli rRNA inh: inhibits bacterial ribosomal RNA function over humanized ribosomes | E. coli WT GFP vs humanized-ribosome RFP mutants, fluorescence, 24 h; hits give low values; DMSO median 0, no signal -100 | GFP signal change (wild-type ribosome), % (test concentration not listed) | actives 1.6% (n = 350,000);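 active = significant combined selectivity score with lowered wild-type GFP, culture density cut under 30%, mutant RFP and density less affected; inactive = any of these conditions unmet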
# DENV2 CPE: protects cells from dengue virus 2 cytopathic effect | DENV2-infected cells, cytopathic effect rescue, plate reader | CPE inhibition, % at 9.99 µM | actives 1.7% (n = 350,000); in the data active = CPE inhibition above about 20%, passing the limit was not always enough; inconclusive = no clear call, values can overlap the other calls; tested in BHK-21 cells;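 also: 0% = median of neutral control wells and 100% = median of positive control wells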
# PfHsp90 yeast 2: growth inhibition of yeast expressing Plasmodium Hsp90; AID 504621; inhibition, % at 9.4 µM; actives 0.32% (n = 310,000); S. cerevisiae expressing PfHsp90, BacTiter-Glo ATP, 48 h; yeast lacking PDR1 and PDR3 efflux regulators;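 active = every replicate shows inhibition above about 80%, whatever the replicate mean, limit read from the data; inconclusive = mean inhibition reaches the set limit but some replicate falls short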;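 also: 0% = DMSO neutral controls and 100% = 20 µM radicicol positive controls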
# * marks the source's active call; other numbers are inactive results; ? = inconclusive; . = not tested or not shown.
SMILES,S100A4 inh HTS,Cneo AK release,MLL AF4-AF9 inh,Ecoli rRNA inh,DENV2 CPE,PfHsp90 yeast 2
COc1ccc(CN(C)Cc2c(O)ccc3cc(Br)ccc23)cc1OC,-1,-1,6,-23*,-1,11
COc1cc(O)c(C(C)=O)c2c1C=CC(C)(C)O2,-14,6,-6,-2,27*,12
N#C/C(=C\c1cccc([N+](=O)[O-])c1)C(=O)NCc1ccc(Cl)cc1,-2,.,0,-9,3,105*
C[C@@H]1CN([C@@H](C)CO)C(=O)Cc2cc(NC(=O)NC3CCCCC3)ccc2O[C@H]1CN(C)C(=O)Nc1ccccc1,10,-7,-1,0,5,.
C[C@H](CO)N1C[C@H](C)[C@@H](CN(C)Cc2ccncc2)Oc2ccc(NS(=O)(=O)c3cn(C)cn3)cc2C1=O,12,-2,0,2,-5,.
O=C(C1=C[C@@H](c2ccc(Br)cc2)C[C@@H](OCCCCO)O1)N1CCCCCCC1,1,-1,-4,.,1,.
C[C@H](CO)N1C[C@H](C)[C@@H](CN(C)CC2CCCC2)Oc2ncc(-c3ccc(F)cc3)cc2C1=O,0,2,-8,9,4,.
O=C(N[C@@H]1CC[C@@H](CCNC(=O)c2ccccc2F)O[C@@H]1CO)c1cnccn1,-7,-4,1,1,-1,.
COc1ccc2nc(N3C(=O)C(O)=C(C(=O)c4ccco4)C3c3ccccc3OC)sc2c1 (stereo not drawn),5,-1,2,-32*,-7,13
O=C(NCc1ccc2c(c1)OCO2)c1nc(S(=O)(=O)Cc2ccccc2)ncc1Cl,-2,-2,-1,-13,-1,2
Brc1ccc(Nc2nc(-c3cccnc3)cs2)cc1,-1,.,1,-24*,-3,-85
CC1(C(=O)NS(=O)(=O)c2ccc(Cl)cc2)CCN1C(=O)CCc1ccc(Cl)cc1Cl (stereo not drawn),-1,-1,5,-30*,-5,.
O=C1C=CC(O)C2(CO)OC12 (stereo not drawn),-2,0,0,24,25*,.
CC[n+]1c(/C=C/N(C)c2ccccc2)oc2ccc(F)cc21,.,-1,.,.,.,-12
C[C@H]1CN([C@@H](C)CO)C(=O)c2cc(NC(=O)CCCCCC(=O)Nc3ccccc3N)ccc2O[C@H]1CN(C)C(=O)Nc1ccc(F)cc1,1,.,-2,2,35*,.
CN1C(=O)c2cc(NC(=O)C3CCC3)ccc2OC[C@@H]2O[C@H](CC(=O)NCCc3ccncc3)CC[C@H]21,-1,.,-2,4,1,.
CCOC(=O)C1=C(C)NC(C)=C(C(=O)OCC)C1c1cccc([N+](=O)[O-])c1,-6,-4,0,-13,?,.
CC(c1ccccc1)n1c(Cn2ncc3ccccc3c2=O)n[nH]c1=S (stereo not drawn),0,0,-10,-9,4,-5
CCOc1ccc(OCC(=O)N(C)c2c(N)n(Cc3ccccc3)c(=O)[nH]c2=O)cc1,1,.,-17,2,25*,17
OC[C@@H]1[C@@H](c2ccccc2)C2(CN(Cc3nccs3)C2)N1Cc1ccccc1,7,.,1,-3,20*,.
CCn1cc(/C=C(\NC(=O)c2cc(OC)c(OC)c(OC)c2)C(=O)NCCN2CCOCC2)c2ccccc21,-2,.,2,6,2,26
COc1ccc(-c2ccc3c(c2)[C@@H]2[C@@H](CCN2C(=O)c2ccc4c(c2)OCO4)[C@@H](CO)N3)cc1,.,-8,.,-8,74*,.
C[C@@H]1CN([C@H](C)CO)C(=O)Cc2cc(NS(=O)(=O)c3cn(C)cn3)ccc2O[C@@H]1CN(C)CC1CCCCC1,4,1,-3,1,34*,.
CCCOC(=O)c1ccc(Oc2cn[nH]c2-c2ccc(OCC)cc2O)cc1,.,6,.,.,.,98*
CCOC(=O)C(Cc1ccc(O)c([N+](=O)[O-])c1)N1C(=O)c2ccccc2C1=O (stereo not drawn),2,.,-14,-25*,-9,9
SMILES,S100A4 inh HTS,Cneo AK release,MLL AF4-AF9 inh,Ecoli rRNA inh,DENV2 CPE,PfHsp90 yeast 2
Cc1ccc(N(CC(O)Cn2nc(C)cc2C)S(=O)(=O)c2ccc3ccccc3c2)cc1 (stereo not drawn),-3,.,-53,-31*,5,16
O=C(NCc1ccc(F)cc1)[C@H]1[C@H](CO)[C@H]2Cn3c(cccc3=O)[C@@H]1N2CC1CCCC1,7,-4,2,-2,43*,.
COC(=O)c1c(NC(=O)C(C)(C)C)sc2c1C(C(=O)OC)CC2 (stereo not drawn),.,1,.,.,.,-7
COc1ccccc1S(=O)(=O)N[C@H]1CC[C@H](CCNC(=O)C2CCCC2)O[C@@H]1CO,-2,0,-17,1,-7,.
O=C(CSc1nc2ccccc2c(=O)n1-c1ccc(F)cc1)Nc1cc(S(=O)(=O)N2CCOCC2)ccc1Cl,.,.,.,.,.,-75
Cc1ccc(S(=O)(=O)N2CCOCC2)cc1NC(=O)COc1cccc(-n2cnnn2)c1,-2,-5,-2,2,-4,10
CN1c2ccc(C#Cc3cccnc3)cc2[C@H]2[C@H](CCN2S(=O)(=O)c2cccc(F)c2)[C@@H]1CO,-6,63,-5,-5,?,.
CCN(C[C@@H]1[C@@H](c2ccc(-c3ccccc3)cc2)[C@H](CO)N1C(C)=O)C(C)=O,-2,1,3,-2,22*,.
COc1ccc(S(=O)(=O)Nc2cccc3c2O[C@H](CN(C)C)[C@H](C)CN([C@H](C)CO)C3=O)cc1,4,-2,0,-2,13,.
C[C@@H]1CN([C@@H](C)CO)C(=O)Cc2cc(NC(=O)Nc3ccc4c(c3)OCO4)ccc2O[C@H]1CN(C)C(=O)Nc1ccc(F)cc1,.,0,.,-1,45*,.
Cc1cc2c(NC(=O)Nc3ccccc3)cccc2nn1,9,12,.,-5,-4,22
C[C@@H]1CN([C@H](C)CO)C(=O)c2cc(NC(=O)Nc3ccc4c(c3)OCO4)ccc2O[C@@H]1CN(C)C(=O)Nc1ccccc1,.,-1,.,2,9,.
Cc1cccn2c(=O)c(/C=C(\C#N)C(=O)NCc3ccco3)c(N3CCCCC3)nc12,-8,1,3,6,-16,-29
O=C(NCC[C@H]1CC[C@H](NS(=O)(=O)Cc2ccccc2)[C@@H](CO)O1)C1CCC1,2,-7,-2,-1,6,.
C[C@H]1CN([C@@H](C)CO)C(=O)c2cccc(NS(=O)(=O)c3ccccc3)c2O[C@@H]1CN(C)Cc1ccc(C(=O)O)cc1,18,-5,-3,2,31*,.
